Source: PubChem (Johns Hopkins Ion Channel Center)
TRPC6 act – activators of mouse TRPC6 channel | AID 2550 | B-score at 10 µM | Q61143 | 310,000 compounds, 0.13% hits | HEK293-TRPC6 membrane potential dye fluorescence; active compounds read high;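 active = B-score of the integrated fluorescence ratio above library mean plus 3 SD, and starting fluorescence ratio within library mean plus 5 SD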;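 also: higher score means more depolarization so channel activation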
Target sequence (Q61143 whole entry, looked up): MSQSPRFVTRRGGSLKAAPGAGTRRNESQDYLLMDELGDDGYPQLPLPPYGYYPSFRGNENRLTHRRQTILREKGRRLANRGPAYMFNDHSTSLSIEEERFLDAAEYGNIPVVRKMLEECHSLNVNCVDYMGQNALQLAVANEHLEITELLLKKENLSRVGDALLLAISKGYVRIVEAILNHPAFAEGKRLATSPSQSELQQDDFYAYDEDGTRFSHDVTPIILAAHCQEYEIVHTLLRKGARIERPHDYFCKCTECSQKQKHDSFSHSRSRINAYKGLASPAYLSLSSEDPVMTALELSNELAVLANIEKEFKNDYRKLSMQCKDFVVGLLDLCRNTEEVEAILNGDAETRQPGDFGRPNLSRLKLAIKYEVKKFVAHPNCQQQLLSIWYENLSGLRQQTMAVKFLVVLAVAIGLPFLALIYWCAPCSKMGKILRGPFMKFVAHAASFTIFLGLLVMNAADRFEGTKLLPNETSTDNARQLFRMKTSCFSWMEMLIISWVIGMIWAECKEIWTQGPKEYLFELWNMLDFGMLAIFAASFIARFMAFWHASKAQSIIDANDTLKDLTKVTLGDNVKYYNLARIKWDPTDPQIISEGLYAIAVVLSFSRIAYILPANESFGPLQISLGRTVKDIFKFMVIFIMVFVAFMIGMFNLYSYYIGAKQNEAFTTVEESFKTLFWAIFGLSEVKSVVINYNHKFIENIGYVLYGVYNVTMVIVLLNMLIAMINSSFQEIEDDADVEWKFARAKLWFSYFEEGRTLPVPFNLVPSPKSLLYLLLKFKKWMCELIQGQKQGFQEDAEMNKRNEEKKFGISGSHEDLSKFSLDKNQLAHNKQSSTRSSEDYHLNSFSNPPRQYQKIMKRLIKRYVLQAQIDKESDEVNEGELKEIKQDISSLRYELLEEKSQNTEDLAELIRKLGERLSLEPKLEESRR
TRPC4 potent – TRPC4 (mouse) allosteric potentiation; Q9QUQ5; HEK293 TRPC4beta/mu-opioid, DAMGO EC20, Fluo-4 Ca2+ flux; active compounds read high; B-score at 10 µM; 310,000 compounds, 0.42% hits;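 active = B-score of calcium response area above 5 SD of library B-scores, with initial fluorescence ratio within 5 SD of library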;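 also: B-score of integrated fluorescence ratio over time as area under calcium response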
TRPC6 inhibitor – blocks the mouse TRPC6 cation channel | Q61143 | 310,000 compounds, 1.1% hits | B-score at 10 µM | HEK293-TRPC6, membrane potential dye, ACh-evoked depolarization; active compounds read low;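 active = B-score under library mean minus 3 SD, initial fluorescence not abnormally high, positive integrated signal ratio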;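 also: B-score derived from integrated fluorescence ratio over the kinetic read; more negative B-score means stronger inhibition of depolarization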
TRPC4 block – inhibitors of mouse TRPC4 channel; B-score at 10 µM; 300,000 compounds, 0.39% hits; HEK293 TRPC4beta/mu-opioid, DAMGO-evoked Fluo4 calcium flux; active compounds read low;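 active = B-score over 3 SD under the library average, no early fluorescence shift, positive overall ratio signal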
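Signal: kinetic Fluo4 fluorescence imaging of calcium influx. Material: stable TRPC4beta/mu-opioid receptor HEK293 cells. Probe or stimulus: DAMGO in two steps, submaximal then maximal.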
TRPC4 agonist – TRPC4 (mouse) channel activation; 310,000 compounds, 0.49% hits; HEK293 TRPC4beta/mu-opioid, Fluo4 calcium fluorescence; active compounds read high; AID 2237; Q9QUQ5; B-score at 10 µM;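 active = B-score above 5 SD of library B-scores, and initial fluorescence ratio not above library mean plus 5 SD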;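 also: positive B-score marks a calcium rise read as TRPC4 activation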
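Assay system: HEK293 cells stably co-expressing mouse TRPC4beta and mu-opioid receptor / Timing: Fluo4 dye loading 45 min at room temperature, 110 s recording / Signal: Fluo4 calcium-sensitive dye fluorescence, kinetic, 1 Hz baseline / Read-out: integrated baseline-normalised fluorescence ratio, converted to per-well B score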
* hit, by the source's call; i = inactive; · = no result given. Rows were chosen to be rich in hits. Some 2.3% of all compounds tested hit in one or more screens of this group.

SMILES	TRPC6 act	TRPC4 potent	TRPC6 inhibitor	TRPC4 block	TRPC4 agonist
Cc1ccc(N2CC(NC(=O)C(=O)c3c(C)[nH]c4ccccc34)CC2=O)cc1C (stereo not given)	i	i	i	i	i
Cc1ccc(Nc2ncc3c(n2)CC(C)(C)CC3=O)cc1	i	18*	i	i	i
CC(=O)N1c2ccc(S(=O)(=O)N3CCCC(C(=O)NCc4ccccc4)C3)cc2CC1C (stereo not given)	i	i	i	i	i
Cc1ccc(Sc2ccc(CO)cc2[N+](=O)[O-])cc1	i	i	i	-7*	i
O=C(NCCc1ccccn1)c1ccc(OC2CCN(CCc3ccccc3)CC2)cc1	i	i	i	i	66*
CCOc1ccccc1CN1CCNC(=O)C1CC(=O)N(C)CCc1ccccn1 (stereo not given)	i	i	i	i	153*
CCCn1c(=O)c(C(=O)NNC(=O)c2ccccc2Cl)c(O)c2ccccc21	i	i	i	i	48*
Cc1ccc(C)c(CSc2nnc(CCN)o2)c1	i	i	i	i	81*
Cc1ccc(CN2C(=O)CSc3ccc(C(=O)NCCN4CCOCC4)cc32)cc1	i	i	i	i	i
COc1ccc(N2CCN(C(=O)c3ccc(N(C)S(=O)(=O)c4ccc(C)cc4)cc3)CC2)cc1	i	38*	i	i	44*
CCOC(=O)c1oc2ccccc2c1CN1CCCCC1	i	i	i	-6*	i
C=CCc1ccccc1OCCCCN1CCCC1	i	i	i	i	i
C#CCNC(=O)C1=C[C@H](c2ccccc2)[C@@H](CCCO)[C@H](OCC)O1	i	i	i	i	i
Cc1cccc(OCC(=O)NC(=S)NNC(=O)c2ccncc2)c1	i	i	i	i	i
COc1ccc(CN2CCN(Cc3ccc(C)cc3)CC2)c(OC)c1	i	i	i	i	i
COC(=O)c1cc2c(=O)c3ccccc3oc2nc1/C=C/N(C)C	i	i	i	i	69*
CCOC(=O)C1(CCc2ccccc2)CCN(Cc2c(O)cccc2OC)CC1	i	i	i	i	79*
CC1(c2ccc(OC(F)F)cc2)NC(=O)N(CC(=O)Nc2ccc3c(c2)OCO3)C1=O (stereo not given)	i	12*	i	i	89*
CC(=O)Nc1ccccc1OCC(=O)c1cc(C)n(Cc2cccs2)c1C	i	i	i	i	72*
O=C(NC1CCCN(Cc2ccc(Cl)cc2)C1)c1ccoc1 (stereo not given)	i	i	i	i	43*
COc1cc(CC(=O)OCc2ccccc2F)cc(OC)c1OC	i	i	i	i	i
Cc1cc(C)c(OCCCCCn2ccnc2)c(C)c1	i	i	i	i	i
CN(C)CCCN(C(=O)c1ccc(S(=O)(=O)N2CCOCC2)cc1)c1nc2ccc(F)cc2s1	i	i	i	i	57*
COc1ccc(-c2nc(CSCC(=O)NC3CCN(Cc4ccccc4)CC3)c(C)o2)cc1OC	i	i	i	i	116*
COc1ccc(C(CNC(=O)Cc2ccc3ccccc3c2)N(C)C)cc1 (stereo not given)	i	i	i	-6*	135*
SMILES	TRPC6 act	TRPC4 potent	TRPC6 inhibitor	TRPC4 block	TRPC4 agonist
CCOC(=O)C1C2C=CC(CC2)N1c1ccccc1 (stereo not given)	i	i	i	i	i
O=C1CC(O)(C(F)(F)F)Oc2c1ccc1ccccc21 (stereo not given)	i	i	i	i	142*
CCC1(c2ccc(F)cc2)NC(=O)N(CC(=O)Nc2ccc(C)c(S(=O)(=O)N3CCOCC3)c2)C1=O (stereo not given)	i	i	i	i	i
CC[n+]1c(/C=C2/C=C(C)CC(C)C2)sc2ccccc21 (stereo not given)	i	i	i	i	i
N#Cc1ccc(-c2ccccc2)nc1SCCN1CCOCC1	i	20*	i	i	i
CC(NC(=S)Nc1ccc(S(=O)(=O)N2CCOCC2)cc1)C1CC2CCC1C2 (stereo not given)	i	i	i	i	i
O=C(NCc1cccnc1)C1CCCN(Cc2cnn(-c3ccccc3)c2-n2cccc2)C1 (stereo not given)	i	i	i	i	87*
COc1ccc(-n2nc(C(=O)NCC(=O)NCCCN3CC(C)CC(C)C3)c3ccccc3c2=O)cc1Cl (stereo not given)	i	i	i	i	128*
COc1ccccc1C1/C(=C(\O)c2ccc3c(c2)OCCO3)C(=O)C(=O)N1Cc1cccnc1 (stereo not given)	i	i	i	-6*	i
CN(C)C(=O)CCC(=O)N1CCCC(C(=O)c2ccc(C(F)(F)F)cc2)C1 (stereo not given)	i	i	i	i	i
CC(C)(C)c1ccccc1OCC(=O)NCCCn1ccnc1	i	i	i	i	55*
COc1ccccc1N1C(=O)Cc2ccccc2C1=O	i	i	i	i	i
O=C1OCCN/C1=C\C(=O)c1ccc(Cl)cc1	i	i	i	i	i
Cc1sc2ncnc(N(C)Cc3cccs3)c2c1C	i	i	i	i	i
O=C(Cc1ccccc1)Nc1ccccc1Sc1ccccc1	i	i	i	-6*	i
CCC(C)[C@H](Nc1nc(-c2ccccc2)nc2c1oc1ccccc12)C(=O)O (stereo not given in full)	i	i	i	-6*	i
Cc1ccccc1-n1c(SCc2cccc(F)c2)nc2[nH]ncc2c1=O	i	13*	i	i	i
CCCCC(=O)NC(c1ccccc1)c1ccc2cccnc2c1O (stereo not given)	i	i	i	i	i
Cc1cc(C)n(C(=O)c2c([N+](=O)[O-])c(C)nn2C)n1	i	i	i	i	i
CCN(CC)c1ccc(C=C(c2nnnn2-c2ccc(C)cc2)c2nnnn2-c2ccc(C)cc2)cc1	i	i	i	i	i
COc1cccc2c(Cl)c(CC=C(Cl)Cl)c(C)nc12	i	i	i	i	i
CC1CCN(CCc2nc3cc(NS(=O)(=O)c4ccccc4)ccc3n2C)CC1	i	i	i	i	i
CCCCNC(=O)C1CCCN(S(=O)(=O)c2c(C)noc2/C=C/c2cccs2)C1 (stereo not given)	i	i	i	i	i
CCn1c(CN2CCN(Cc3ccc(C)cc3)C(CCO)C2)nc2ccccc21 (stereo not given)	i	i	i	i	172*
Cc1ccc(C)c(S(=O)(=O)N2CCN(C(=O)CCc3nc4ccccc4c(=O)[nH]3)CC2)c1	i	i	i	i	194*
CCCOc1ccc(C(=O)NNC(=S)NC(=O)c2ccccc2)cc1	i	i	i	i	167*
CC1CN(C)C(C)c2c1oc1ccc(N)cc21 (stereo not given)	i	i	i	i	239*
